In ChEMBL document CHEMBL1138500 (J Med Chem, 2009):
Substitutions are numbered along the chain they refer to.

Experiments:
[1] = biological target: T1, Lysosomal acid glucosylceramidase (Homo sapiens, UniProt P04062); test: Inhibition of human placental beta-glucocerebrosidase
T1 sequence (P04062 whole entry): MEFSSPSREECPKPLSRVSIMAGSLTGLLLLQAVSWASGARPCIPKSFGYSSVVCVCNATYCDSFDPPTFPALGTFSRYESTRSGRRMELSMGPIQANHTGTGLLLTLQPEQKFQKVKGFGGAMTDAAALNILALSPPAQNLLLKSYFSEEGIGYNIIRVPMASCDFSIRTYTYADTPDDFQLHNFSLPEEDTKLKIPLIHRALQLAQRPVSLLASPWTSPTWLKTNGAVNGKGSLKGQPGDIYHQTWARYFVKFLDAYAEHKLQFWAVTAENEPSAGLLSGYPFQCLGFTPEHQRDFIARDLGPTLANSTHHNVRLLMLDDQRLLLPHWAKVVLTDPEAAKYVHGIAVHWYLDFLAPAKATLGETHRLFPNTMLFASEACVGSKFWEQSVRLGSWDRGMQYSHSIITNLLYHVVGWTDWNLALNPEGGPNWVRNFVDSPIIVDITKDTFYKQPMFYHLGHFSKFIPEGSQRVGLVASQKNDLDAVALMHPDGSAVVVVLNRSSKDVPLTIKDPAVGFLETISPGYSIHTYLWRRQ

HL-60 = test: Cytotoxicity against human HL60 cells assessed as dead cells at 100 uM after 3 days by propidium iodide staining based flow cytometry; assay type: cell-based; conditions: hl-60, 72 h
Method in brief: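 HL60 cells exposed to compound at 100 µM for 3 days; cytotoxicity reported as percentage of dead cells.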

[2] = tested on: T2, Lysosomal acid glucosylceramidase (Homo sapiens), P04062 [N409S]; test: Activation of beta-glucocerebrosidase N370S mutant in Goucher lymphoblasts at 50 uM after 3 days relative to control
T2 sequence (whole entry): T1 sequence (P04062 whole entry) with N409S

## CCCCCCCCN1C[C@@H](O)C(O)[C@H](O)C1
[1]
  IC50: > 500 µM
HL-60
  Activity: 3.55%

## CCCCCCCCCCN1C[C@@H](O)[C@@H](O)C1=O
[1]
  IC50: 285 µM
HL-60
  Activity: 6.69%
[2]
  fold change (FC): 1.5

## CCCCCCCCN1C[C@@H](O)[C@@H](O)[C@H](O)C1=O
[1]
  IC50: 175 µM
HL-60
  Activity: 3.51%
[2]
  fold change (FC): 6.2

## CCCCCCCCCCN1C[C@@H](O)[C@@H](O)[C@@H](O)C1=O
[1]
  IC50: 463 µM
HL-60
  Activity: 10.22%
[2]
  fold change (FC): 2.9

## O=C1[C@H](O)[C@H](O)[C@H](O)CN1CCCCCCO
[1]
  IC50: > 500 µM
HL-60
  Activity: 3.23%
[2]
  fold change (FC): 2.5

## CCCCN1C[C@@H](O)[C@@H](O)[C@H](O)C1=O
[1]
  IC50: > 500 µM
HL-60
  Activity: 2.78%

## CCCOCCN1C[C@@H](O)[C@@H](O)[C@H](O)C1=O
[1]
  IC50: > 500 µM
HL-60
  Activity: 2.39%
[2]
  fold change (FC): 3.8

## O=C1[C@@H](O)[C@H](O)[C@H](O)CN1CCCCCCO
[1]
  IC50: > 500 µM
HL-60
  Activity: 3.75%
[2]
  fold change (FC): 4.1

## CCCCCCCCCN1C[C@@H](O)[C@@H](O)[C@H](O)C1=O
[1]
  IC50: 102 µM
HL-60
  Activity: 4.71%
[2]
  fold change (FC): 2

## CC(=O)NC1CN(CCCCCCO)C(=O)C(O)[C@@H]1O (single isomer, unassigned)
[1]
  IC50: > 500 µM
HL-60
  Activity: 2.9%
[2]
  fold change (FC): 1.3

## CCCCCCCCCCN1C[C@H](O)[C@@H](O)[C@H](O)C1=O
[1]
  IC50: 295 µM
HL-60
  Activity: 11.2%
[2]
  fold change (FC): 2

## O=C1[C@@H](O)[C@H](O)[C@H](O)CN1CCO
[1]
  IC50: > 500 µM
HL-60
  Activity: 2.95%

## CCCCCCCCCCN1C[C@@H](O)[C@@H](O)[C@H](O)C1=O
[1]
  IC50: 46 µM
HL-60
  Activity: 5.19%
[2]
  fold change (FC): 2.1

## CCCCN1C[C@H](O)[C@@H](O)[C@H](O)[C@H]1CO
HL-60
  Activity: 2.69%

## O=C1NC[C@@H](O)[C@@H](O)[C@@H]1O
[1]
  IC50: > 500 µM
HL-60
  Activity: 2.77%

## CCCN(CCC)CCN1C[C@@H](O)[C@@H](O)[C@H](O)C1=O
[1]
  IC50: 253 µM
HL-60
  Activity: 3.45%
[2]
  fold change (FC): 3.9

## CCCOCCCCCCN1C[C@@H](O)[C@@H](O)[C@H](O)C1=O
[1]
  IC50: 127 µM
HL-60
  Activity: 4.33%
[2]
  fold change (FC): 3.6

## O=C1[C@H](O)[C@H](O)CN1CCCCCCO
[1]
  IC50: > 500 µM
HL-60
  Activity: 3.57%
[2]
  fold change (FC): 1.8

## O=C1[C@@H](O)[C@H](O)[C@@H](O)CN1CCCCCCO
[1]
  IC50: > 500 µM
HL-60
  Activity: 3.44%
[2]
  fold change (FC): 1.8

## CCCCCCCCCCN1CC(NC(C)=O)[C@@H](O)C(O)C1=O (single isomer, unassigned)
[1]
  IC50: > 500 µM
HL-60
  Activity: 7.58%

## O=C1[C@@H](O)[C@H](O)[C@H](O)CN1Cc1ccccc1
[1]
  IC50: > 500 µM
HL-60
  Activity: 3.46%
[2]
  fold change (FC): 3.4
